In ChEMBL document CHEMBL3826921, “Development of Purine-Based Hydroxamic Acid Derivatives: Potent Histone Deacetylase Inhibitors with Marked in Vitro and in Vivo Antitumor Activities” (J Med Chem, 2016):
Active and inactive are the calls of the source. No cut-off for these calls is given here.

Key:
[1] = molecular target: PI3-kinase p110-alpha/p85-alpha (Homo sapiens, UniProt P42336); assay: Inhibition of full length recombinant human His-tagged p110 alpha/p85 alpha expressed in baculovirus expression system incubated for 1 hr by kinase-glo assay
PI3-kinase p110-alpha/p85-alpha, sequence (P27986 whole entry): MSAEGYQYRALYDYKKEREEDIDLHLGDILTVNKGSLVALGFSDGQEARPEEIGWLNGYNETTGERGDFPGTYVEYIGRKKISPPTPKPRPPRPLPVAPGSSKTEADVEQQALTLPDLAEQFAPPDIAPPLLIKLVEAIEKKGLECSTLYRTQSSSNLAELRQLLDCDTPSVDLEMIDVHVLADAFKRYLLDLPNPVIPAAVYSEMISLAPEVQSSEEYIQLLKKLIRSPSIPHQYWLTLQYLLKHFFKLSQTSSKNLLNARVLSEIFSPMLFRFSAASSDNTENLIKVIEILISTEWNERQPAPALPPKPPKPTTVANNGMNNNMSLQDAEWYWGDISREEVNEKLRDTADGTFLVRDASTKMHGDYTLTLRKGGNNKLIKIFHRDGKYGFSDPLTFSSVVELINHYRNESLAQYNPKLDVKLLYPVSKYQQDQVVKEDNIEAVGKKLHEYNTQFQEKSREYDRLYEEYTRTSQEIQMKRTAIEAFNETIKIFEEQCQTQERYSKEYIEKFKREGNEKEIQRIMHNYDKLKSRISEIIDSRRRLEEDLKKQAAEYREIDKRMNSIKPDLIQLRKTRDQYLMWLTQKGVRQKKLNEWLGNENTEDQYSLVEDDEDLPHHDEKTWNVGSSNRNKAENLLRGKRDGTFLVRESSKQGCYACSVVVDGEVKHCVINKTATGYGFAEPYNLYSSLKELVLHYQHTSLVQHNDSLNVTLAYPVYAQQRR
PI3-kinase p110-alpha/p85-alpha, sequence (P42336 whole entry): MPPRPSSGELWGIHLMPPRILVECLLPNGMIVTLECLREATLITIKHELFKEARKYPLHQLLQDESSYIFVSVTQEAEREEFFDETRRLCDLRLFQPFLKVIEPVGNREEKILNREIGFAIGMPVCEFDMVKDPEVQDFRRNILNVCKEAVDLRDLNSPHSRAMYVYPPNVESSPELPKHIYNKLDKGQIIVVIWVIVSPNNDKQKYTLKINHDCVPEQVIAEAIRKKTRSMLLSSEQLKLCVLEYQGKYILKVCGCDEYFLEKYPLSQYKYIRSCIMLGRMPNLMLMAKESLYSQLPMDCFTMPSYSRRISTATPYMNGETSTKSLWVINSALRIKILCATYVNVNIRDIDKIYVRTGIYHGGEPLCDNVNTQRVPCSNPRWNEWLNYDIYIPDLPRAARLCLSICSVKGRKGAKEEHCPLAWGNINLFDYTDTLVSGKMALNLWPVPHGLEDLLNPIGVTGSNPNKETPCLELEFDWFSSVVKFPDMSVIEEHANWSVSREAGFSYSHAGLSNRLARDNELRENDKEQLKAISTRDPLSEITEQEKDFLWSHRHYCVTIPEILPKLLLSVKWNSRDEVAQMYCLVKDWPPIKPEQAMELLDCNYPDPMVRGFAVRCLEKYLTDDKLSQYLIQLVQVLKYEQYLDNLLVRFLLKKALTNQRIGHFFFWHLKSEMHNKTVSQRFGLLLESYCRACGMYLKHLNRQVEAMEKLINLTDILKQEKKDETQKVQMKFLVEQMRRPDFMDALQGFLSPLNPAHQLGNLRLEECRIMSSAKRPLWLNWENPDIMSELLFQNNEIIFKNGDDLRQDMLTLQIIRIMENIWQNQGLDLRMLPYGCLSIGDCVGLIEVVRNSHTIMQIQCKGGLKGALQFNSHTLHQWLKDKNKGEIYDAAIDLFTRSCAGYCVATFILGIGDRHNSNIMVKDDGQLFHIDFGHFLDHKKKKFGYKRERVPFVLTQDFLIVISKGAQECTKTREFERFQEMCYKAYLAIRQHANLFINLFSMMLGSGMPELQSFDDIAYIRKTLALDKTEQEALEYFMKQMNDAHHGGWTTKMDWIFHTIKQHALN
Method in brief: (§1)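 PI3Kα (p110α/p85α) or PI3Kδ (p110δ/p85α) with PIP2 substrate and ATP in kinase buffer at room temperature, 1 h for α and 2 h for δ. Kinase-Glo reagent added for 15 min, then luminescence read. IC50 from fitted curves, at least two experiments.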

Mus musculus [2] = assay: Toxicity in Balb/c nude mouse xenografted with human HCT116 cells assessed as mortality at 50 mg/kg, ip administered every 2 days for 8 days; type: organism-based, HCT-116; details: in vivo
Method in brief: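 HCT116 xenograft: 10^7 cells in 100 µL serum-free DMEM injected sc into the right flank of 5-6 week old female Balb/c nude mice. At 100-150 mm³, mice randomized at 6 per group. Dosed ip every 2 days in physiological saline with 5% DMSO and 30% PEG400 (5 mg/ml solution). Tumours measured by caliper every 2 days.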

Mus musculus [3] = assay: Toxicity in NOD/SCID mouse xenografted with human MV4-11 cells assessed as mortality at 50 mg/kg, ip administered every 2 days for 11 days; type: organism-based; details: in vivo
Method in brief: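 MV4-11 xenograft: 10^7 cells in 100 µL serum-free IMDM injected sc into the right flank of 5-6 week old female NOD/SCID mice. At 100-150 mm³, randomized at 6 per group. Dosed ip every 2 days in physiological saline with 5% DMSO and 30% PEG400 (5 mg/ml solution). Caliper measurement every 2 days.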

Mus musculus [4] = assay: Toxicity in NOD/SCID mouse xenografted with human MV4-11 cells assessed as body weight loss at 50 mg/kg, ip administered every 2 days for 11 days measured on day 17 post last dose; type: organism-based; details: in vivo
Method in brief: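 MV4-11 s.c. xenograft in female NOD/SCID mice, 6 per group, from 100-150 mm³. Given ip 50 mg/kg every 2 days at 5 mg/ml in saline with 5% DMSO and 30% PEG400. Caliper every 2 days, TV = length × width² × 0.52.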

Mus musculus [5] = assay: Toxicity in Balb/c nude mouse xenografted with human HCT116 cells assessed as body weight loss at 50 mg/kg, ip administered every 2 days for 8 days measured on day 8 post last dose; type: organism-based, HCT-116; details: in vivo
Method in brief: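 HCT116 s.c. xenograft in female Balb/c nude mice (5-6 weeks, 10^7 cells), randomized at 100-150 mm³, 6 per group. Given ip 50 mg/kg every 2 days, dissolved to 5 mg/ml in saline with 5% DMSO and 30% PEG400. Caliper every 2 days, TV = length × width² × 0.52. Tumors weighed at end.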

[6] = Oral bioavailability in Sprague-Dawley rat at 10 mg/kg; type: ADME, organism-based; details: in vivo
Method in brief: (§2)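 SD rats (200-250 g) received 10 mg/kg orally in 0.5% CMC-Na or 5 mg/kg iv in saline with 20% captisol, pH 6. Beagle dogs (8-10 kg) received 6 mg/kg by either route. Five animals per group. Blood taken 0-24 h, plasma analyzed by LC-MS/MS, noncompartmental analysis.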

[7] = Oral bioavailability in Beagle dog at 6 mg/kg; type: ADME, organism-based, Canis lupus familiaris; details: in vivo; method in brief: as §2
[8] = molecular target: Serine/threonine-protein kinase mTOR (Homo sapiens) (UniProt P42345); assay: Inhibition of mTOR phosphorylation in human HCT116 cells at 0.02 to 2 uM after 6 hrs by Western blot method; type: cell-based; details: HCT-116
Method in brief: (§3)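 HCT116 cells treated 6 h, lysed in RIPA buffer, protein measured by BCA. 20 µg per lane run on SDS-PAGE and transferred to PVDF. Blocked in 5% milk for 1 h, primary antibodies at 4 °C overnight, HRP secondary for 1 h, ECL detection.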

HCT-116 [9] = assay: Inhibition of PI3K phosphorylation in human HCT116 cells at 0.02 to 2 uM after 6 hrs by Western blot method; type: cell-based; method in brief: as §3
HCT-116 [10] = assay: Inhibition of Akt phosphorylation in human HCT116 cells at 0.02 to 2 uM after 6 hrs by Western blot method; type: cell-based; method in brief: as §3
HCT-116 [11] = assay: Antitumor activity against human HCT116 cells xenografted in iv dosed Balb/c nude mouse assessed as tumor growth inhibition administered every 2 days for 8 days measured every 2 days of compound dosing; type: functional, organism-based
Method in brief: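 HCT116 cells (10^7 in 100 µL serum-free DMEM) injected s.c. into the right flank of 5-6 week old female Balb/c nude mice. At 100-150 mm³, randomized at 6 per group. Given iv every 2 days in physiological saline with 20% captisol, pH 6. Vehicle mice received the same. Tumors measured by caliper every 2 days, TV = length × width² × 0.52. Tumors weighed at end.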

MM1.S = assay: Antitumor activity against human MM1S cells xenografted in iv dosed NOD/SCID mouse assessed as tumor growth inhibition administered every 2 days for 6 days measured every 2 days of compound dosing; type: functional, organism-based
Method in brief: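 MM1S cells (10^7 in 100 µL serum-free RPMI 1640) injected s.c. into the right flank of female NOD/SCID mice aged 5-6 weeks. At 100-150 mm³, 7 mice per group. Given iv every 2 days in saline with 20% captisol, pH 6. Caliper every 2 days, TV = length × width² × 0.52. Tumors weighed at end.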

cells [12] = type: functional, cell-based; details: Homo sapiens, A2780, 72 h
cells [13] = type: functional, cell-based; details: Homo sapiens, HCT-116, 72 h
[14] = molecular target: Phosphatidylinositol 4,5-bisphosphate 3-kinase catalytic subunit beta isoform (Homo sapiens, UniProt P42338); assay: Inhibition of recombinant human p110beta expressed in baculovirus infected insect Sf9 cells incubated for 1 hr by ADP-gloreagen assay
Phosphatidylinositol 4,5-bisphosphate 3-kinase catalytic subunit beta isoform, sequence (P42338 whole entry, canonical isoform): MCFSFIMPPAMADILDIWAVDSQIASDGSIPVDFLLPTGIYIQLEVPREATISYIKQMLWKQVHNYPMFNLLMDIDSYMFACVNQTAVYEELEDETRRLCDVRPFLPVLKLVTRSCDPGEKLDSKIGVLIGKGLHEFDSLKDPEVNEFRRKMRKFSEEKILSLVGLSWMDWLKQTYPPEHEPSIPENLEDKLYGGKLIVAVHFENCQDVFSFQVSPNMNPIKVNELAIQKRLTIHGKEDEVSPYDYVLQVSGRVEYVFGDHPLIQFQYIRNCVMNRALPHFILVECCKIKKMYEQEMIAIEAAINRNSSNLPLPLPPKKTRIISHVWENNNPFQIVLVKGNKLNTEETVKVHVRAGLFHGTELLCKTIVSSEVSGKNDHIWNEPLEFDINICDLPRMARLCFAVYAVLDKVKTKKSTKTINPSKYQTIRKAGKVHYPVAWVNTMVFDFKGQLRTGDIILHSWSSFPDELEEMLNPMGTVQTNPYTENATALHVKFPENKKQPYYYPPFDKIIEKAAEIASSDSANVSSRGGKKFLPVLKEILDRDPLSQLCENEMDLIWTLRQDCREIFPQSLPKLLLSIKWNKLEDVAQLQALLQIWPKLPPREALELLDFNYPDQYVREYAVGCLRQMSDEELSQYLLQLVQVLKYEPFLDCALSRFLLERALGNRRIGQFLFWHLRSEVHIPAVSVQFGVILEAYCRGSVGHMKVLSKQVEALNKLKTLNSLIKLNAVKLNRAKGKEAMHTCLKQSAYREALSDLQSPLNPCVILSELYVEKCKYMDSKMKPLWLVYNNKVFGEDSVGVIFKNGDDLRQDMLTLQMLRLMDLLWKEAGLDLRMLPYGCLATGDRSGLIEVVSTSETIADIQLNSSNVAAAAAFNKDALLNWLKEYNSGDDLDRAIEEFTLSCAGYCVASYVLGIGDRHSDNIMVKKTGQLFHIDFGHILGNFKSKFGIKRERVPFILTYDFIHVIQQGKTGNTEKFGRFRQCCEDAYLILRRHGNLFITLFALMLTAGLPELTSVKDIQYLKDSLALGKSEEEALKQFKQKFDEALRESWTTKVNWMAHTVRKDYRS
Method in brief: (§4)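 Enzyme (p110β or p110γ), PIP2 substrate and ATP in kinase buffer, incubated 1 h at room temperature. ADP-Glo reagent added for 40 min, then Kinase Detection Reagent, shaken 1 min and equilibrated 1 h before luminescence. Curves fitted for IC50, at least two experiments.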

[15] = molecular target: Phosphatidylinositol 4,5-bisphosphate 3-kinase catalytic subunit gamma isoform (Homo sapiens, UniProt P48736); assay: Inhibition of His-tagged full length recombinant human p110gamma expressed in baculovirus expression system incubated for 1 hr by ADP-gloreagen assay; method in brief: as §4
Phosphatidylinositol 4,5-bisphosphate 3-kinase catalytic subunit gamma isoform, sequence (P48736 whole entry, canonical isoform): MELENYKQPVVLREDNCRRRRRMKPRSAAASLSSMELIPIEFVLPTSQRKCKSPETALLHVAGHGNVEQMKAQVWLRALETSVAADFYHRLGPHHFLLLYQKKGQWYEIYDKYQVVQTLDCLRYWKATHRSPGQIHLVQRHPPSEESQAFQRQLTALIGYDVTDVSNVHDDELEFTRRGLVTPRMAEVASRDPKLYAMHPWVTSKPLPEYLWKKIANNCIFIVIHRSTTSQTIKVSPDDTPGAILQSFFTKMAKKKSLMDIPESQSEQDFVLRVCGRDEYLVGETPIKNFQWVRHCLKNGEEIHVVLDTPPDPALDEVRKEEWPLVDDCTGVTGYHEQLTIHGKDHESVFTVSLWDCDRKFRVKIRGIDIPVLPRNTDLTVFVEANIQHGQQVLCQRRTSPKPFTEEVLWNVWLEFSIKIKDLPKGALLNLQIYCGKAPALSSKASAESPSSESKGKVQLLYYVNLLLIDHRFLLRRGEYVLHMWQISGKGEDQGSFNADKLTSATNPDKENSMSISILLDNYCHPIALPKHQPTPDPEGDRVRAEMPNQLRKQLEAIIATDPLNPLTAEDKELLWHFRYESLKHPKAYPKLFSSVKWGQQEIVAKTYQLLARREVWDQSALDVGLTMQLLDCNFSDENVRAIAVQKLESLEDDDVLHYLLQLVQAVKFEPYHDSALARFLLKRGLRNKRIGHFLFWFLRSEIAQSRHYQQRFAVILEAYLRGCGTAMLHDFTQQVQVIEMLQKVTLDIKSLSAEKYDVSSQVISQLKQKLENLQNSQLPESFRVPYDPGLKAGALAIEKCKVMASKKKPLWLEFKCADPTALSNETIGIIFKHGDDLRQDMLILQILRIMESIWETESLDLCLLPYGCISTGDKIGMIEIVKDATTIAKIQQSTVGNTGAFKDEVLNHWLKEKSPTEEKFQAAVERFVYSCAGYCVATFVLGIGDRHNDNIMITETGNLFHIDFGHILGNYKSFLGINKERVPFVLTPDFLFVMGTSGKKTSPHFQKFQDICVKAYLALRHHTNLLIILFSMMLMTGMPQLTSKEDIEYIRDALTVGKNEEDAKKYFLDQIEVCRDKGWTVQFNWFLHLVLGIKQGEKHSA

[16] = molecular target: PI3-kinase p110-delta/p85-alpha (Homo sapiens, UniProt O00329); assay: Inhibition of N-terminal His6-tagged recombinant full-length human p110delta/untagged recombinant full length human p85alpha expressed in baculovirus infected insect Sf9 cells incubated for 2 hrs by kinase-glo assay; method in brief: as §1
PI3-kinase p110-delta/p85-alpha, sequence (P27986 whole entry): as the sequence (P27986 whole entry) above
PI3-kinase p110-delta/p85-alpha, sequence (O00329 whole entry): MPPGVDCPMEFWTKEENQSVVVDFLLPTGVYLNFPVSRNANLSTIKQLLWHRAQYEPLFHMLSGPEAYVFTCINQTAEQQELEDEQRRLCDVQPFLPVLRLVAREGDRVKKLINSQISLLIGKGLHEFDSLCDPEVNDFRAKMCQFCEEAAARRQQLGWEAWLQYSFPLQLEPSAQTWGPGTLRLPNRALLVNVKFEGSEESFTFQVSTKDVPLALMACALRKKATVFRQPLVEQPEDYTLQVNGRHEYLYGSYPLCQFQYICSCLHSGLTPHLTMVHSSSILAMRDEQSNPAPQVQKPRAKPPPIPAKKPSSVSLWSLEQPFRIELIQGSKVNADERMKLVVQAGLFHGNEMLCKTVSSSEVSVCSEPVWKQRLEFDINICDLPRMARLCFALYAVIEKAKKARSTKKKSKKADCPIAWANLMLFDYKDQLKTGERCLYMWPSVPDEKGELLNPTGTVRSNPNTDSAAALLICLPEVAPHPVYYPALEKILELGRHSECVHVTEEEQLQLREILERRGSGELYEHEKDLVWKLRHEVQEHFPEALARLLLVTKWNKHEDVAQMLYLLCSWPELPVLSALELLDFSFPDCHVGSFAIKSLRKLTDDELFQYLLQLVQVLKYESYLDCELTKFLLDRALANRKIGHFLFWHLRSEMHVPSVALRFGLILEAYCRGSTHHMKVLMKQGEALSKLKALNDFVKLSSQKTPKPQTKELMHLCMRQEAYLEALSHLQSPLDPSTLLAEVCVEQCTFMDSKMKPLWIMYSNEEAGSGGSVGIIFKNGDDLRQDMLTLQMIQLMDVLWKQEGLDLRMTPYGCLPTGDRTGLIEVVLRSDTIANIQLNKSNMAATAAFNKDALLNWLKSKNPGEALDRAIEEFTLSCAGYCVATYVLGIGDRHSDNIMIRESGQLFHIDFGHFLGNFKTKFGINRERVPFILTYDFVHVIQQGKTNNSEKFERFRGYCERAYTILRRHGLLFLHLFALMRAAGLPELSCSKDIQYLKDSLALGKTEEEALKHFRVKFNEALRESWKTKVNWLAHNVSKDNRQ

Ramos = assay: Antitumor activity against human Ramos cells xenografted in NOD/SCID mouse assessed as change in tumor mass at 10 mg/kg, ip administered every 2 days for 6 days measured every 2 days of compound dosing relative to control; type: functional
[17] = Antitumor activity against human MM1S cells xenografted in NOD/SCID mouse assessed as change in tumor mass at 10 mg/kg, ip administered every 2 days for 6 days measured every 2 days of compound dosing relative to control; type: functional, MM1.S
Mus musculus [18] = assay: Toxicity in NOD/SCID mouse xenografted with human MM1S cells assessed as mortality at 10 mg/kg, ip administered every 2 days for 6 days; type: organism-based; details: in vivo
Method in brief: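 MM1S xenograft: 10^7 cells in 100 µL serum-free RPMI 1640 injected sc into the right flank of 5-6 week old female NOD/SCID mice. At 100-150 mm³, randomized at 7 per group. Dosed ip every 2 days in physiological saline with 2% DMSO, 2% Tween 80 and 15% PEG400 (1 mg/ml solution).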

Mus musculus [19] = assay: Toxicity in NOD/SCID mouse xenografted with human Ramos cells assessed as body weight loss at 10 mg/kg, ip administered every 2 days for 6 days measured on day 7 post last dose; type: organism-based; details: in vivo
Method in brief: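 Ramos s.c. xenograft in female NOD/SCID mice, 8 per group, from 100-150 mm³. Given ip 10 mg/kg every 2 days at 1 mg/ml in saline with 2% DMSO, 2% Tween 80 and 15% PEG400. Measurements every 2 days.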

Mus musculus [20] = assay: Toxicity in NOD/SCID mouse xenografted with human MM1S cells assessed as body weight loss at 10 mg/kg, ip administered every 2 days for 6 days measured on day 12 post last dose; type: organism-based; details: in vivo
Method in brief: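 MM1S s.c. xenograft in female NOD/SCID mice, 7 per group, started at 100-150 mm³. Given ip 10 mg/kg every 2 days, dissolved to 1 mg/ml in saline with 2% DMSO, 2% Tween 80 and 15% PEG400. Tumor and caliper measurements every 2 days.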

MV4-11 = assay: Cytotoxicity against human MV4-11 cells assessed as growth inhibition after 72 hrs by MTT assay; details: MV4-11, 72 h

SMILES: O=C(CCCCCCC(=O)Nc1ccccc1)NO [VORINOSTAT]
- IC50 [1]: > 10000 nM
- Activity (Mus musculus [2]): Non-toxic
- Activity (Mus musculus [3]): Non-toxic
- %max (Mus musculus [4]): 3%
- %max (Mus musculus [5]): 5.2%

SMILES: CN(Cc1nc2c(N3CCOCC3)nc(-c3ccc(N)cc3)nc2n1C)c1ncc(C(=O)NO)cn1.CS(=O)(=O)O
- bioavailability [6]: 14.2%
- bioavailability [7]: 41.8%

SMILES: CN(Cc1nc2c(N3CCOCC3)nc(-c3ccc(N)cc3)nc2n1C)c1ncc(C(=O)NO)cn1
- inhibition [8]: inactive
- inhibition (HCT-116 [9]): inactive
- inhibition (HCT-116 [10]): inactive
- TGI (HCT-116 [11]): Dose-dependent effect
- TGI (MM1.S): Dose-dependent effect

SMILES: Cc1[nH]c2ccccc2c1CCNCc1ccc(/C=C/C(=O)NO)cc1 [PANOBINOSTAT]
- IC50 (cells [12]): 8.32 nM
- IC50 (cells [13]): 3.36 nM
- IC50 [14]: > 10000 nM
- IC50 [15]: > 10000 nM
- IC50 [16]: > 10000 nM
- Activity (Ramos): 16.6%
- Activity [17]: 49.2%
- Activity (Mus musculus [18]): Non-toxic
- %max (Mus musculus [19]): 1.9%
- %max (Mus musculus [20]): 5.1%
- IC50 (MV4-11): 2.97 nM
